One assay has as its system HCT-116. In words: Cytotoxicity against human HCT116 cells assessed as inhibition of cell proliferation after 72 hrs by […]. Type of assay: functional, cell-based. Conditions: for IC50: HCT-116, 72 h. In outline:
(§1)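 Cells were grown in D-MEM with 10% fetal calf serum plus penicillin, streptomycin and fungizone, then plated in 96-well plates. After 24 h growth they were treated from 100 μM to 10 nM, with compounds in DMSO (final DMSO 1% to 3%). MTS reagent was added at 72 h and absorbance read at 490 nm versus untreated cells. IC50 came from separate duplicate experiments.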

For a further assay, the system named is Bacillus subtilis. Briefly: Antibacterial activity against Bacillus subtilis ATCC 6633 by disk inhibition zone method. Type of assay: functional, organism-based. Put shortly:
(§2)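 Disk inhibition zone method against the three strains. Reference antibiotics were gentamicin at 10 μg and chloramphenicol at 30 μg. Inhibition zones were compared with these disks.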

The test system of the next assay is Escherichia coli. Briefly: Antibacterial activity against Escherichia coli ATCC 25922 by disk inhibition zone method. Type of assay: functional, organism-based. Put shortly:
as §2

Another assay concerns KB. Briefly: Cytotoxicity against human KB cells assessed as inhibition of cell proliferation after 72 hrs by […] assay. Type of assay: functional, cell-based. In outline:
as §1

For another assay, the system named is MDA-MB-231. In words: Cytotoxicity against human MDA231 cells assessed as inhibition of cell proliferation after 72 hrs by […]. Type of assay: functional, cell-based. In outline:
as §1

Another assay has as its system BL-21. Briefly: (§3) Inhibition of His-tagged Escherichia coli DnaG primase expressed in Escherichia coli BL-21 cells assessed as inhibition of RNA synthesis complementary to ssDNA using rNTPs measured after 5 mins by microplate spectrofluorometer analysis.
The test system of a further assay is Micrococcus luteus. Briefly: Antibacterial activity against Micrococcus luteus ATCC 10240 by disk inhibition zone method. Format: functional, organism-based. In outline: as §2
The subject of a further assay is MCF7. In words: Cytotoxicity against human MCF7 cells assessed as inhibition of cell proliferation after 72 hrs by […]. Type of assay: functional, cell-based. Put shortly:
as §1

The next assay has as its system HT-29. Briefly: Cytotoxicity against human HT-29 cells assessed as inhibition of cell proliferation after 72 hrs by […]. Format: functional, cell-based. Put shortly:
as §1

A short description of assay [1]: as §3.

Activity calls are given as the source filed them. The calls are words filed in the database; no cut-off is given here.

As to `CCCC/C=C/N(NC(C)=O)C(=O)CO`, the inhibition result with HCT-116, in the assay with KB, with MDA-MB-231, in the assay with BL-21, with MCF7 and with HT-29 was “inactive” in each case. Moreover, the outcome in the assay on Bacillus subtilis, in the assay with Escherichia coli and in the assay with Micrococcus luteus was inactive.

In the case of `CCCC/C=C\N(NC(C)=O)C(=O)C(CO)/N=[N+](\[O-])CCCCCC` (configuration not stated) [GERALCIN C], the concentration for half-maximal inhibition (IC50) in the assay with HCT-116 turned out to be 800 nM; in the assay on KB it was 800 nM; in assay [1], 700000 nM. Besides, the outcome in the assay with Bacillus subtilis, in the assay on Escherichia coli and in the assay on Micrococcus luteus was inactive. The inhibition result with BL-21 was “Dose-dependent effect”.

Take `CC(=O)O[C@@]12CO[C@@H]1C[C@H](O)[C@@]1(C)C(=O)[C@H](O)C3=C(C)[C@@H](OC(=O)[C@H](O)[C@@H](NC(=O)OC(C)(C)C)c4ccccc4)C[C@@](O)([C@@H](OC(=O)c4ccccc4)[C@H]21)C3(C)C` [DOCETAXEL]: the values for the 50% inhibitory concentration (IC50) in the assay with HCT-116 and in the assay with KB were 50 nM and 0.25 nM, respectively.

Consider `CCCC[C@H]1ON(C(=O)CCC2=CCOC2=O)N=C(C)O[C@H]1O` (mixture of isomers), for which the inhibition entry with HCT-116, in the assay on KB, in the assay with MDA-MB-231, with BL-21, with MCF7 and with HT-29 was “inactive” throughout. Moreover, the result in the assay with Bacillus subtilis, in the assay on Escherichia coli and in the assay with Micrococcus luteus was inactive.

The values above are taken from ChEMBL document CHEMBL2331346, “Isolation and characterization of unusual hydrazides from Streptomyces sp. impact of the cultivation support and extraction procedure” (J Nat Prod, 2013).
